We go through 22 molecules from ChEMBL document CHEMBL3271961, “Dibenztroponeacetic and -propionic acids. Potent new antiinflammatory agents” (1977).

Each structure is given as a SMILES string.

Experiment [1] has as its system Rattus norvegicus. The experiment is described as follows: Antiinflammatory activity in rat assessed as inhibition of carrageenan-induced paw edema administered into pad of right hind paw 1 hr before carrageenan challenge measured after 4 hrs relative to phenylbutazone. In kind it is functional. As to conditions: in the assay text read “administered po” for “administered into pad of right hind paw”. Put shortly: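 Female rats, 80-90 g, gavaged with test material in 1 mL aqueous vehicle. One hour later, 0.05 mL of 1% carrageenan in 0.9% NaCl injected into the right hind paw pad. Rats killed 4 h after dosing. Both hind paws weighed, and the percent weight increase of the inflamed paw calculated. Six rats per group. Phenylbutazone standard usually at 3.6, 11 and 33 mg/kg.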
Background: The carrageenan paw model is a standard test of acute inflammation.

For another experiment, the system named is Mus musculus. The experiment is described as follows: Analgesic activity in po dosed mouse assessed as inhibition of phenylquinone-induced writhing measured up to 10 mins relative to aspirin. In kind it is functional. Put shortly: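 Male mice, 18-20 g, dosed orally in aqueous vehicle at time zero. Writhing induced 20 min later by ip injection of 0.25 mL 0.02% phenylquinone, then counted over the next 10 min. Groups of usually 8-10 mice. Aspirin standard given at 16.5, 50 and 150 mg/kg. Relative potency determined graphically or by Finney's methods.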
Background: Writhing tests count abdominal constrictions after an irritant is injected.

In experiment [2] the test system is Rattus norvegicus. The experiment is described as follows: Antiinflammatory activity in po dosed rat assessed as inhibition of carrageenan immersed cotton pellet-induced granuloma administered daily once for 7 days measured one day after last dose relative to indomethacin. It is filed as functional. Put shortly:
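Two 50-mg cotton pellets, soaked 24 h in 1% carrageenan, dried, then dipped in 1% penicillin G/1% streptomycin, implanted sc dorso-lumbar in 180-200 g rats (one sex per test). Daily oral dosing for 7 days. Next day, pellets with granulomas removed, dried 24 h at 100 °C, weighed. Usually nine rats/group. Indomethacin standard at 0.5, 1, 2, 4 mg/kg/day.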

In experiment [3] the test system is Rattus norvegicus. The experiment is described as follows: Antiarthritic activity in po dosed rat assessed as inhibition of adjuvant-induced arthritis administered twice daily for 17 days measured on day 18 relative to indomethacin.

With `CC(C(=O)O)c1ccc2c(=O)c3ccccc3ccc2c1` (racemic), the Ratio amounted to 44 in the experiment with Rattus norvegicus [1] and 12 with Mus musculus.

As for `CC(C(=O)[O-])c1ccc2c(=O)c3ccccc3ccc2c1.[Na+]` (stereo not drawn), the Ratio in the experiment on Rattus norvegicus [1] stood at 62.

For the molecule `CC(C(=O)O)c1ccc2c(=O)c3ccccc3ccc2c1` (single isomer, unassigned; (+)), the Ratio worked out at 68 in the experiment on Rattus norvegicus [1] and 20 in the experiment on Mus musculus.

Consider `CCN(CC)CCOC(=O)C(C)c1ccc2c(=O)c3ccccc3ccc2c1.Cl` (racemic), for which the Ratio with Rattus norvegicus [1] turned out to be 14; in the experiment with Mus musculus it was 10.

Take `CC(C)CCOC(=O)C(C)c1ccc2c(=O)c3ccccc3ccc2c1` (racemic): the Ratio in the experiment with Rattus norvegicus [1] was determined as 6; with Mus musculus it was 1.7.

Turning to `CC(C)(C(=O)O)c1ccc2c(=O)c3ccccc3ccc2c1`, the Ratio with Rattus norvegicus [1] amounted to 0.5.

In the case of `CCCCCCCCCCCCCCCCCCCCOC(=O)C(C)c1ccc2c(=O)c3ccccc3ccc2c1` (racemic), the Ratio entry is “<=1” with Rattus norvegicus [1] and less than 0.5 with Mus musculus.

As to `CC(C(=O)OCCCCN(C)C)c1ccc2c(=O)c3ccccc3ccc2c1` (racemic), the Ratio is on record as 7 in the experiment with Rattus norvegicus [1] and less than 3 in the experiment on Mus musculus.

Take `CCN(C)CCOC(=O)C(C)c1ccc2c(=O)c3ccccc3ccc2c1` (racemic): the Ratio with Rattus norvegicus [1] is recorded as 20; with Mus musculus, less than 2.

In the case of `CC(C(=O)O)c1ccc2c(=O)c3ccccc3ccc2c1` (single isomer, unassigned; (-)), the Ratio with Rattus norvegicus [1] and with Mus musculus was 1.5 each time.

As to `COC(=O)C(C)c1ccc2c(=O)c3ccccc3ccc2c1` (racemic), the Ratio is on record as 11 in the experiment with Rattus norvegicus [1] and 2 in the experiment on Mus musculus.

Take `CC(C(=O)OCCN(C)C)c1ccc2c(=O)c3ccccc3ccc2c1` (racemic): the Ratio is reported as 30 with Rattus norvegicus [1] and 7 with Mus musculus.

Take `CCC(C(=O)O)c1ccc2c(=O)c3ccccc3ccc2c1` (racemic): the Ratio worked out at 7 in the experiment with Rattus norvegicus [1] and 2 in the experiment with Mus musculus.

Turning to `C=C(C(=O)O)c1ccc2c(=O)c3ccccc3ccc2c1`, the Ratio with Rattus norvegicus [1] is recorded as 4; in the experiment with Mus musculus it was 1.

Consider `COC(=O)Cc1ccc2c(=O)c3ccccc3ccc2c1`, for which the Ratio with Rattus norvegicus [1] was 3; with Mus musculus, less than 1.

Consider `O=C(O)Cc1ccc2c(=O)c3ccccc3ccc2c1`, for which the Ratio was determined as 6 in the experiment with Rattus norvegicus [1], 2 in the experiment with Mus musculus, 0.1 in the experiment with Rattus norvegicus [2] and 0.1 in the experiment on Rattus norvegicus [3].

Turning to `COC(=O)C(C)c1ccc2c(=O)c3ccccc3ccc2c1` (stereo not drawn), the Ratio with Rattus norvegicus [1] was 15; in the experiment on Rattus norvegicus [3], 2.

In the case of `CC(C(=O)OCCN1CCOCC1)c1ccc2c(=O)c3ccccc3ccc2c1.Cl` (racemic), the values for the Ratio with Rattus norvegicus [1] and with Mus musculus were 9 and less than 1, respectively.

As to `CCCCCCCCCCCCOC(=O)C(C)c1ccc2c(=O)c3ccccc3ccc2c1` (racemic), the Ratio in the experiment with Rattus norvegicus [1] is reported as 15; with Mus musculus it was less than 0.5.

`CC(C(=O)OCCN(C)C)c1ccc2c(=O)c3ccccc3ccc2c1` (single isomer, unassigned; (+)): the Ratio with Rattus norvegicus [1] is on record as 45.

In the case of `CC(O)(C(=O)O)c1ccc2c(=O)c3ccccc3ccc2c1` (racemic), the Ratio is less than 0.5 with Rattus norvegicus [1] and 1.5 in the experiment on Mus musculus.

With `CC(C(=O)OCCN1CCCCC1)c1ccc2c(=O)c3ccccc3ccc2c1` (racemic), the Ratio in the experiment on Rattus norvegicus [1] was 15; in the experiment with Mus musculus, less than 2.
